Source: ChEMBL document CHEMBL1123566, “Synthesis and cardiac electrophysiological activity of 2- and 3-[(substituted phenyl)alkyl]quinuclidines. Structure-activity relationships” (1987)
Values joined by “and” are separate entries in the source; they are usually repeats but may differ in a detail not shown here. Equal values may be shown once.

Legend:
Canis familiaris [1] = experiment: Heart rate was determined by intraduodenal administration of two dosages of 1 mg/kg of (low dose) compound in anesthetized dogs. Value was reported for experiment 2; assay type: functional, Canis lupus familiaris
Outline: (§1)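 Anesthetized dogs given the compound intraduodenally, generally as two doses with the second a cumulative total (low/high). FRP and CT measured at 15, 30 and 45 min after dosing. HR and BP taken during nonpacing intervals. Values are percent change from control per animal. Activity criterion is FRP or CT prolonged ≥12%. Vehicle: 5% dextrose in water/tragacanth.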

Canis familiaris [2] = species on record: Canis familiaris; experiment: In vitro electrophysiological activity in canine cardiac Purkinje fibres given as maximum % change for action potential duration at 0.01-100 uM concentration; assay type: functional, Canis lupus familiaris, Purkinje fiber
Outline: (§2)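 Canine cardiac Purkinje fibers, intracellular recording, paced at a basic cycle length of 1 s. APD95 and Vmax are recorded together across cumulative concentrations. Compound is a 10 mM aqueous stock diluted into Tyrode's solution. Each fiber is used once as its own control. Readouts are percent change from control at 10 μM, and the maximum change with the concentration where it occurred.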

Canis familiaris [3] = experiment: Conduction time was determined by intraduodenal administration of two dosages of 10 mg/kg (high dose) of compound in anesthetized dogs. Value was reported for experiment 3; assay type: functional, Canis lupus familiaris; outline: as §1
Canis familiaris [4] = experiment: Conduction time was determined by intraduodenal administration of two dosages of 1 mg/kg (low dose) of compound in anesthetized dogs. Value was reported for experiment 2; assay type: functional, Canis lupus familiaris; outline: as §1
Canis familiaris [5] = experiment: Mean arterial blood pressure was determined by intraduodenal administration of two dosages of 1 mg/kg of (low dose) compound in anesthetized dogs. Value was reported for experiment 2; assay type: functional, Canis lupus familiaris
Outline: (§3)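 Anesthetized dogs, usually given two intraduodenal doses, with the second dose cumulative (low/high). Left ventricular FRP and CT were determined at 15, 30 and 45 min after dosing. HR and BP were measured during nonpacing intervals. Values are % change from control at low/high dose, for individual animals. The vehicle-stability set used 5% dextrose in water/tragacanth (n = 8).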

Canis familiaris [6] = experiment: Left ventricular refractory period was determined by intraduodenal administration of two dosages of 10 mg/kg of (high dose) compound in anesthetized dogs. Value was reported for experiment 1; assay type: functional, Canis lupus familiaris, Cardiac ventricle
Outline: (§4)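 Anesthetized dogs received two intraduodenal doses, the second cumulative (low dose/high dose). Left ventricular FRP and CT were measured 15, 30 and 45 min after dosing. Heart rate and mean blood pressure were taken during nonpacing intervals. Values are percent change from control. The vehicle was 5% dextrose in water/tragacanth. Activity was defined as ≥12% prolongation of FRP or CT.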

Canis familiaris [7] = species on record: Canis familiaris; experiment: In vitro electrophysiological evaluation in canine cardiac Purkinje fibres reported as % change for action potential duration at 0.1-10 uM concentration range; assay type: functional, Canis lupus familiaris, Purkinje fiber
Outline: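 Canine cardiac Purkinje fibres, intracellular microelectrode recording, paced at a basic cycle length of 1 s. APD95 and Vmax read simultaneously. Compound: 10 mM stock in deionized water, diluted into Tyrode's solution, tested over the stated concentration range. Each fibre used once as its own control. Result is % change from control, given at 10 µM or as the maximum with its concentration. M = <10% decrease or an increase in Vmax.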

Canis familiaris [8] = experiment: Mean arterial blood pressure was determined by intraduodenal administration of two dosages of 3 mg/kg of (low dose) compound in anesthetized dogs. Value was reported for experiment 1; assay type: functional, Canis lupus familiaris; outline: as §4
Canis familiaris [9] = experiment: Mean arterial blood pressure was determined by intraduodenal administration of two dosages of 1 mg/kg of (low dose) compound in anesthetized dogs. Value was reported for experiment 3; assay type: functional, Canis lupus familiaris; outline: as §3
Canis familiaris [10] = experiment: Mean arterial blood pressure was determined by intraduodenal administration of two dosages of 3 mg/kg of (high dose) compound in anesthetized dogs. Value was reported for experiment 3; assay type: functional, Canis lupus familiaris; outline: as §3
Canis familiaris [11] = experiment: Conduction time was determined by intraduodenal administration of two dosages of 3 mg/kg (high dose) of compound in anesthetized dogs. Value was reported for experiment 3; assay type: functional, Canis lupus familiaris; outline: as §1
Canis familiaris [12] = species on record: Canis familiaris; experiment: In vitro electrophysiological evaluation in canine cardiac ventricular muscle reported as maximum % change for functional refractory period (FRP) at 0.1-100 uM concentration range; parameters: species or system Canis lupus familiaris, Muscle tissue
Canis familiaris [13] = experiment: Conduction time was determined by intraduodenal administration of two dosages of 3 mg/kg (low dose) of compound in anesthetized dogs. Value was reported for experiment 1; assay type: functional, Canis lupus familiaris
Outline: (§5)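 Anesthetized dogs; compound given intraduodenally, generally as two doses, the second a cumulative (high) dose. LV functional refractory period and conduction time measured 15, 30 and 45 min after dosing; heart rate and blood pressure measured during nonpacing intervals. Values are % change from control, given per individual animal. Active if FRP or CT prolonged by ≥12%.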

Canis familiaris [14] = experiment: Heart rate was determined by intraduodenal administration of two dosages of 10 mg/kg of (high dose) compound in anesthetized dogs. Value was reported for experiment 3; assay type: functional, Canis lupus familiaris; outline: as §1
Canis familiaris [15] = experiment: Heart rate was determined by intraduodenal administration of two dosages of 1 mg/kg of (low dose) compound in anesthetized dogs. Value was reported for experiment 3; assay type: functional, Canis lupus familiaris; outline: as §1
Canis familiaris [16] = experiment: Left ventricular refractory period was determined by intraduodenal administration of two dosages of 3 mg/kg of (low dose) compound in anesthetized dogs. Value was reported for experiment 1; assay type: functional, Canis lupus familiaris, Cardiac ventricle; outline: as §4
Canis familiaris [17] = species on record: Canis familiaris; experiment: In vitro electrophysiological evaluation in canine cardiac Purkinje fibres reported as maximum percent change Vmax concentration range of 0.1-10 uM; assay type: functional; details: Canis lupus familiaris; Purkinje fiber; outline: as §2
Canis familiaris [18] = experiment: Mean arterial blood pressure was determined by intraduodenal administration of two dosages of 10 mg/kg of (high dose) compound in anesthetized dogs. Value was reported for experiment 1; assay type: functional, Canis lupus familiaris; outline: as §4
Canis familiaris [19] = experiment: Mean arterial blood pressure was determined by intraduodenal administration of two dosages of 3 mg/kg of (high dose) compound in anesthetized dogs. Value was reported for experiment 2; assay type: functional, Canis lupus familiaris; outline: as §3
Canis familiaris [20] = experiment: Left ventricular refractory period was determined by intraduodenal administration of two dosages of 1 mg/kg of (low dose) compound in anesthetized dogs. Value was reported for experiment 2; assay type: functional, Canis lupus familiaris, Cardiac ventricle; outline: as §3
Canis familiaris [21] = species on record: Canis familiaris; experiment: In vitro electrophysiological evaluation in canine cardiac ventricular muscle reported as % change for conduction time(CT) at 0.1-10 uM concentration range; Minimal (<IO%increase or a decrease in CT); assay type: functional, Canis lupus familiaris, Muscle tissue
Outline: (§6)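 Canine right ventricular/papillary muscle strips in oxygenated Tyrode's, extracellular extra-stimulus conduction-interval method. FRP and CT are read from conduction-interval curves before and during rising concentrations. Compound is a 10 mM aqueous stock diluted into Tyrode's. Each strip is used once as its own control. Readouts are percent change from control at 10 μM, plus the maximum change with its concentration.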

Canis familiaris [22] = experiment: Mean arterial blood pressure was determined by intraduodenal administration of two dosages of 10 mg/kg of (high dose) compound in anesthetized dogs. Value was reported for experiment 3; assay type: functional, Canis lupus familiaris; outline: as §3
Canis familiaris [23] = experiment: Conduction time was determined by intraduodenal administration of two dosages of 3 mg/kg (high dose) of compound in anesthetized dogs. Value was reported for experiment 2; assay type: functional, Canis lupus familiaris; outline: as §1
Canis familiaris [24] = species on record: Canis familiaris; experiment: In vitro electrophysiological evaluation in canine cardiac ventricular muscle reported as % change for conduction time(CT) at 0.1-100 uM concentration range; assay type: functional, Canis lupus familiaris, Muscle tissue; outline: as §6
Canis familiaris [25] = experiment: Left ventricular refractory period was determined by intraduodenal administration of two dosages of 1 mg/kg of (low dose) compound in anesthetized dogs. Value was reported for experiment 3; assay type: functional, Canis lupus familiaris, Cardiac ventricle; outline: as §3
Canis familiaris [26] = experiment: Heart rate was determined by intraduodenal administration of two dosages of 3 mg/kg of (high dose) compound in anesthetized dogs. Value was reported for experiment 2; assay type: functional, Canis lupus familiaris; outline: as §1
Canis familiaris [27] = experiment: Heart rate was determined by intraduodenal administration of two dosages of 3 mg/kg of (low dose) compound in anesthetized dogs. Value was reported for experiment 1; assay type: functional, Canis lupus familiaris; outline: as §5

`CCCCCCC[N+](CC)(CC)CCCCc1ccc(Cl)cc1.O=P([O-])(O)O` [CLOFILIUM PHOSPHATE] was tested, and the HR (Canis familiaris [1]) was -2%, the APD95 (Canis familiaris [2]) was 27% and 55% and the CT (Canis familiaris [3]) was -11%. For the same compound, the CT (Canis familiaris [4]) was -5%, the Mean blood pressure (Canis familiaris [5]) was -2% and the “LV FRP” value (Canis familiaris [6]) was 22%. It also gave an APD95 (Canis familiaris [7]) of 52%, a Mean blood pressure (Canis familiaris [8]) of -7% and a Mean blood pressure (Canis familiaris [9]) of -3%. For the same compound, the Mean blood pressure (Canis familiaris [10]) was 0%, the CT (Canis familiaris [11]) was -7% and the FRP (Canis familiaris [12]) was -3% and 14% and 7%. It also gave a CT (Canis familiaris [13]) of -4%, an HR (Canis familiaris [14]) of -11% and an HR (Canis familiaris [15]) of -2%. For the same compound, the “LV FRP” value (Canis familiaris [16]) was 10%, the Vmax (Canis familiaris [17]) was -11% and the Mean blood pressure (Canis familiaris [18]) was -11%. The Mean blood pressure (Canis familiaris [19]) was -14%, the “LV FRP” value (Canis familiaris [20]) was -1% and the CT (Canis familiaris [21]) was under 10%. For the same compound, the Mean blood pressure (Canis familiaris [22]) was 4%, the CT (Canis familiaris [23]) was -7% and the CT (Canis familiaris [24]) was 11%. The “LV FRP” value (Canis familiaris [25]) was 4%, the HR (Canis familiaris [26]) was -6% and the HR (Canis familiaris [27]) was -9%.
